# Key:
# [1] = target: Cytochrome P450 2C9 (Homo sapiens, UniProt P11712); test: Inhibition of CYP2C9; assay type: ADME
# [2] = tested on: Rattus norvegicus; test: Antihyperalgesic activity in L5/L6 SNL Sprague-Dawley rat model of […] model assessed as reversal of thermal hyperalgesia at 30 mg/kg, ip measured after 30 mins; assay type: functional; settings: route intraperitoneal
# Outline: (§1)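 Sprague-Dawley rats under halothane had L5 and L6 spinal nerves tightly ligated with 4-0 silk distal to the DRG, then recovered singly housed. Drug given intraperitoneally. Mechanical withdrawal threshold and radiant-heat withdrawal latency of the affected hind paw were measured.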
# [3] = tested on: Hepatocyte; test: Metabolic stability in human liver hepatocytes assessed as compound turnover after 120 mins; assay type: ADME, cell-based; settings: 2 h
# [4] = target: Sodium-dependent noradrenaline transporter (Homo sapiens, UniProt P23975); test: Displacement of [3H]nisoxetine from human NET expressed in CHO cells after 120 mins by scintillation counting; assay type: cell-based
# Chain of Sodium-dependent noradrenaline transporter (P23975 whole entry): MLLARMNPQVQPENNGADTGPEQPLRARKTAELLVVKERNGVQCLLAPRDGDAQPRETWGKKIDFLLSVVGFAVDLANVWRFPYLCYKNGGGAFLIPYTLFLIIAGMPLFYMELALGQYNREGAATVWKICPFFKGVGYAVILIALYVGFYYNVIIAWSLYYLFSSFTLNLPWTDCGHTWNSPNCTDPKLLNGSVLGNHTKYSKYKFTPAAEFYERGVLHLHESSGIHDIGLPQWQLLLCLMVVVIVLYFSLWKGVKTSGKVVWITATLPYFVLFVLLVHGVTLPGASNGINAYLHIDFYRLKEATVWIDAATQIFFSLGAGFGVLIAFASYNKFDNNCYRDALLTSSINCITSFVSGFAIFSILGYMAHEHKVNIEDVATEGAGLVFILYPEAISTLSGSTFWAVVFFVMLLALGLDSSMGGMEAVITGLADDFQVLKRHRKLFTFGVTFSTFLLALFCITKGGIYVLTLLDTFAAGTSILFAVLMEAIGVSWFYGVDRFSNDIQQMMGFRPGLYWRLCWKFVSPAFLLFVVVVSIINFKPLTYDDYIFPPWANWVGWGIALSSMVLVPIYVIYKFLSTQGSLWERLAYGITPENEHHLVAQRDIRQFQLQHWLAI
# Outline: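 Membranes from hNET-transfected CHO cells (20 μg protein) incubated 120 min at 4 °C with 1 nM [3H]nisoxetine in 50 mM Tris-HCl pH 7.4, 120 mM NaCl, 5 mM KCl. Nonspecific binding defined with 1 μM desipramine. Filtered on PEI-soaked GF/B and counted.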
# [5] = tested on: Rattus norvegicus; test: Antiallodynic activity in L5/L6 SNL Sprague-Dawley rat model of […] model assessed as reversal of mechanical force-induced allodynia at 30 mg/kg, ip measured after 30 mins; assay type: functional; settings: route intraperitoneal; outline: as §1
# [6] = Vasoconstrictive activity in U46619 precontracted human arteries assessed as inhibition of acetylcholine-induced vasorelaxation at 100 uM after 50 mins in presence of L-arginine; assay type: tissue-based, Artery
# Outline: (§2)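 Human resistance artery rings (~2 mm) from surgical tissue, wire-mounted in myograph baths of Krebs PSS at 37 °C, gassed with 95% O2/5% CO2. […] Compound given 50 min with or without L-arginine, then U46619 preconstriction and ACh curves (1×10⁻¹⁰ to 1×10⁻⁵ M). Responses as % of maximal U46619 contraction.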
# [7] = target: Cytochrome P450 2D6 (Homo sapiens, UniProt P10635); test: Inhibition of CYP2D6; assay type: ADME
# Chain of Cytochrome P450 2D6 (P10635 whole entry): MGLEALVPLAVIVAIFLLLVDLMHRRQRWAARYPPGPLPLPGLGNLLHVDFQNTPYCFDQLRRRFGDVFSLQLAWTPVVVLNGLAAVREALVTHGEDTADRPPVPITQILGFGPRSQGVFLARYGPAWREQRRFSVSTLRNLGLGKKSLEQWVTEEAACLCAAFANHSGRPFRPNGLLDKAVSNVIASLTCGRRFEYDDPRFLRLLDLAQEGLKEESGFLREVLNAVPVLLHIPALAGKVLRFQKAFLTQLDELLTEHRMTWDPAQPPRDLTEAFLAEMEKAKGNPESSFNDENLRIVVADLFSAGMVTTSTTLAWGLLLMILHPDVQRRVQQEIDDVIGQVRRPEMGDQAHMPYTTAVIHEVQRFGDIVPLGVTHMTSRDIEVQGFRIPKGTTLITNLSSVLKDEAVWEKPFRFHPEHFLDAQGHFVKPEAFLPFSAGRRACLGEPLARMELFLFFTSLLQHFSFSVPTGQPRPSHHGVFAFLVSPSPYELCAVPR
# [8] = Vasoconstrictive activity in U46619 precontracted human arteries assessed as inhibition of acetylcholine-induced vasorelaxation at 100 uM after 50 mins; assay type: tissue-based, Artery; outline: as §2
# [9] = target: T1, Cytochrome P450 1A2 (Homo sapiens, UniProt P05177); test: Inhibition of CYP1A2; assay type: ADME
# T1 sequence (P05177 whole entry): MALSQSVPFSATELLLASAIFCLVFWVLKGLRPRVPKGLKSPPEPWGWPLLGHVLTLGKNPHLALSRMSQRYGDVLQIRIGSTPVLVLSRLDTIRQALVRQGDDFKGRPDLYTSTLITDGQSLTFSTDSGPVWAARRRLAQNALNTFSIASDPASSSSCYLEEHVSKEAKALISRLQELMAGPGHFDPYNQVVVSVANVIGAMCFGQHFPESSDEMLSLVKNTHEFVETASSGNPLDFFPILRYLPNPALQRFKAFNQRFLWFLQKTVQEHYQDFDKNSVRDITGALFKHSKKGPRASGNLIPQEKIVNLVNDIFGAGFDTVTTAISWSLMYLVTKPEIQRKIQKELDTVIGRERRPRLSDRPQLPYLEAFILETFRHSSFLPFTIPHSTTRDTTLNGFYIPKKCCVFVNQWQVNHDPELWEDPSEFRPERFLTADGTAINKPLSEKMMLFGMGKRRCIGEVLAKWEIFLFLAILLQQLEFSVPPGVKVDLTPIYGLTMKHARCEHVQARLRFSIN
# [10] = Metabolic stability in dog liver hepatocytes assessed as compound turnover after 120 mins; assay type: ADME, cell-based, Canis lupus familiaris, Hepatocyte; settings: 2 h
# [11] = target: Nitric oxide synthase, inducible (Homo sapiens, UniProt P35228); test: Inhibition of human iNOS expressed in baculovirus-infected insect sf9 cells assessed as conversion of [3H]-L-arginine to [3H]-L-citrulline preincubated for 15 mins with compound measured after 45 mins by scintillation counting
# Chain of Nitric oxide synthase, inducible (P35228 whole entry): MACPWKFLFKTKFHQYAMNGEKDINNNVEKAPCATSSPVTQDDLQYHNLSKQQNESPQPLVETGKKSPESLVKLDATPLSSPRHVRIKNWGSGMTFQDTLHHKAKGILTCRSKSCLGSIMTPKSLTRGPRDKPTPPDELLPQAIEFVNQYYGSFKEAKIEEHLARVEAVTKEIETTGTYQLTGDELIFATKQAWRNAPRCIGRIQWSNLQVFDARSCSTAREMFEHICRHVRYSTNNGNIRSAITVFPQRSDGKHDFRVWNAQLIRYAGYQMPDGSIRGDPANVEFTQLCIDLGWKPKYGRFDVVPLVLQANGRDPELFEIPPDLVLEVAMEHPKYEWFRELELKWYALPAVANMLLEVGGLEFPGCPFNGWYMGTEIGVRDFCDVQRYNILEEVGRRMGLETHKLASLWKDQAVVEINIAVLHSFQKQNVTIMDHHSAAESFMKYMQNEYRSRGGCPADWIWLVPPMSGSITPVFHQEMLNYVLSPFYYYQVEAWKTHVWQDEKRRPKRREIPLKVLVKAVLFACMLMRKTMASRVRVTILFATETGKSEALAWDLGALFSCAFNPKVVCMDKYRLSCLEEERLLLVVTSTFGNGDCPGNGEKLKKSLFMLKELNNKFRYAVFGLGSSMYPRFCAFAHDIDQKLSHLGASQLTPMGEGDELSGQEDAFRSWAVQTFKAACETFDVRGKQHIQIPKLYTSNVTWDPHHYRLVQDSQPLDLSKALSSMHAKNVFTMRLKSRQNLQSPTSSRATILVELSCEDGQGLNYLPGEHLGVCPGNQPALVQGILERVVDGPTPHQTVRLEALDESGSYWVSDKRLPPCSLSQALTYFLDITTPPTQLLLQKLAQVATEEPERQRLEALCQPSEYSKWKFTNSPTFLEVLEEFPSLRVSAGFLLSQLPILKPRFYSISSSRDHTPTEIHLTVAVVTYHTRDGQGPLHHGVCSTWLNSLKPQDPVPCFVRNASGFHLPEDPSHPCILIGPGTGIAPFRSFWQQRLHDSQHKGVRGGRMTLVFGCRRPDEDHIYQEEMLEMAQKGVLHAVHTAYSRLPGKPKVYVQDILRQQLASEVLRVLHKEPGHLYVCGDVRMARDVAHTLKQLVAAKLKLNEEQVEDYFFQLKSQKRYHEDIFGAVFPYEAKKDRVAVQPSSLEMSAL
# [12] = target: Cytochrome P450 2C19 (Homo sapiens, UniProt P33261); test: Inhibition of CYP2C19; assay type: ADME
# Chain of Cytochrome P450 2C19 (P33261 whole entry): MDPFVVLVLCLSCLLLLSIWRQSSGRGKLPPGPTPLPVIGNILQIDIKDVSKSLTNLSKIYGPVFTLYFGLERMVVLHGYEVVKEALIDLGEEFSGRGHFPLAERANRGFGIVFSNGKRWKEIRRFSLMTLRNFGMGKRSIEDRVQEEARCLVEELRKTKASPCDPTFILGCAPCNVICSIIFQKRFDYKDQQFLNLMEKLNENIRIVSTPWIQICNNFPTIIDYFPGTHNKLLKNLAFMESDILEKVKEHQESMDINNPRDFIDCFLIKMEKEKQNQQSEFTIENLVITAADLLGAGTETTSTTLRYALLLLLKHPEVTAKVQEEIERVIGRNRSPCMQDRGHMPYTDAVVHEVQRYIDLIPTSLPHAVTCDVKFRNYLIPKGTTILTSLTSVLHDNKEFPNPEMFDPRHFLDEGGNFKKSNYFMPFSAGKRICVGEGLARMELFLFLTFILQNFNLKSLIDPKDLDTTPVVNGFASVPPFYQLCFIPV
# [13] = target: Cytochrome P450 3A4 (Homo sapiens, UniProt P08684); test: Inhibition of CYP3A4; assay type: ADME
# Chain of Cytochrome P450 3A4 (P08684 whole entry): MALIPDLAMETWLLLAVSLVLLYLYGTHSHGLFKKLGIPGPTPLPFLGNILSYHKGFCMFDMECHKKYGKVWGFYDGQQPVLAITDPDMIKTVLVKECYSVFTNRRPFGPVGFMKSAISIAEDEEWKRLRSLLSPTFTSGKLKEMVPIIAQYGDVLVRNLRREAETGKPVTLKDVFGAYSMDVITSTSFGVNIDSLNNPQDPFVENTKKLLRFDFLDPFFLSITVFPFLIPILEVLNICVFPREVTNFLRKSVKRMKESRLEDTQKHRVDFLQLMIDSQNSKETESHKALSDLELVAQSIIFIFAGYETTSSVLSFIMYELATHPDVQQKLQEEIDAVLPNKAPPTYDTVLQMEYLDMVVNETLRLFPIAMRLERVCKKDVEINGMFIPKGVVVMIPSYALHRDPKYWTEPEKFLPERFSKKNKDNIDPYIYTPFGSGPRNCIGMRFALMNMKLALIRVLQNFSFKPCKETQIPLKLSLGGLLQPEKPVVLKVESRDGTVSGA
# [14] = tested on: Hepatocyte; test: Metabolic stability in rat liver hepatocytes assessed as compound turnover after 120 mins; assay type: ADME, cell-based; settings: 2 h
# [15] = tested on: Hepatocyte; test: Metabolic stability in primates liver hepatocytes assessed as compound turnover after 120 mins; assay type: ADME, cell-based; settings: 2 h
# [16] = target: Mu-type opioid receptor (Homo sapiens) (UniProt P35372); test: Inhibition of mu opioid receptor at 10 uM
# Chain of Mu-type opioid receptor (Homo sapiens) (P35372 whole entry): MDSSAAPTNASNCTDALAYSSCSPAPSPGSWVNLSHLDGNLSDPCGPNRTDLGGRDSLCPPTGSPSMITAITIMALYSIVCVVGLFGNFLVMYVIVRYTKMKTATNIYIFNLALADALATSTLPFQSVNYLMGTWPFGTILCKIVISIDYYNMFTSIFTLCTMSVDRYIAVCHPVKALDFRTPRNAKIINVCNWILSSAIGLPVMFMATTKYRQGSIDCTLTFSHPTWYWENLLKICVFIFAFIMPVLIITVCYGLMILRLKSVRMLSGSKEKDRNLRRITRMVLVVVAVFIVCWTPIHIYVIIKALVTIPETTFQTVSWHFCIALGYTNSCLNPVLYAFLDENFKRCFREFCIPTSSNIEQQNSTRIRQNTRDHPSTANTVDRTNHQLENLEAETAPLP
# Outline: (§3)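 Broad in vitro receptor binding screen at one concentration, 10 μM. Specific binding taken as total minus nonspecific binding with excess unlabeled ligand. […] A reference compound was run concurrently in each assay.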
# [17] = target: T2, Muscarinic acetylcholine receptor M2 (Homo sapiens) (UniProt P08172); test: Inhibition of human muscarinic M2 receptor at 10 uM; outline: as §3
# T2 sequence (whole entry): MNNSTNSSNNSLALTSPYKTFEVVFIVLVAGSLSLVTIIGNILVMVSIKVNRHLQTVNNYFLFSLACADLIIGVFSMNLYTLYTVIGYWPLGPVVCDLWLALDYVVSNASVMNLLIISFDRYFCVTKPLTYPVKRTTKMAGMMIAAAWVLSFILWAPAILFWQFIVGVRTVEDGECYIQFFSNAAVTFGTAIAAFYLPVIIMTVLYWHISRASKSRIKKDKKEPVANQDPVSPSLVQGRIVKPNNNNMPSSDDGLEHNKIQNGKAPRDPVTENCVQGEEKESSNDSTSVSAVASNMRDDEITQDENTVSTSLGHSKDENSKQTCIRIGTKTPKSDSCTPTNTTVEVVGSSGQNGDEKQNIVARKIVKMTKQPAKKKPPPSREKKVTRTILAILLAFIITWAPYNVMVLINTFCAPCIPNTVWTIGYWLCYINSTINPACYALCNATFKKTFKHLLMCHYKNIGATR
# [18] = target: T3, Muscarinic acetylcholine receptor M4 (Homo sapiens) (UniProt P08173); test: Inhibition of human muscarinic M4 receptor at 10 uM; outline: as §3
# T3 sequence (whole entry): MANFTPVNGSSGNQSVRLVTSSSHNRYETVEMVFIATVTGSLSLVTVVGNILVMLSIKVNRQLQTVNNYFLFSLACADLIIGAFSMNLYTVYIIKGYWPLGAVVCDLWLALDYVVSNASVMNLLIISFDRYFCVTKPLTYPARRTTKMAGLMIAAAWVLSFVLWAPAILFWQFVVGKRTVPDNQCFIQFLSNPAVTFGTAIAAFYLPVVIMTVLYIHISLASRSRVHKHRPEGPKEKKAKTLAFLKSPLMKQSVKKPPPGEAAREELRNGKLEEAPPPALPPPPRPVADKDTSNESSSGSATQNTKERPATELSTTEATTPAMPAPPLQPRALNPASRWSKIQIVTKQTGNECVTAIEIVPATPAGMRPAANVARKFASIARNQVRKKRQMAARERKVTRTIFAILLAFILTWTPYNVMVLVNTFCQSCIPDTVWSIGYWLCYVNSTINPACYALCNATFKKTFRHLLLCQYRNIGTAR
# [19] = target: T4, Muscarinic acetylcholine receptor M1 (Homo sapiens) (UniProt P11229); test: Inhibition of human muscarinic M1 receptor at 10 uM; outline: as §3
# T4 sequence (whole entry): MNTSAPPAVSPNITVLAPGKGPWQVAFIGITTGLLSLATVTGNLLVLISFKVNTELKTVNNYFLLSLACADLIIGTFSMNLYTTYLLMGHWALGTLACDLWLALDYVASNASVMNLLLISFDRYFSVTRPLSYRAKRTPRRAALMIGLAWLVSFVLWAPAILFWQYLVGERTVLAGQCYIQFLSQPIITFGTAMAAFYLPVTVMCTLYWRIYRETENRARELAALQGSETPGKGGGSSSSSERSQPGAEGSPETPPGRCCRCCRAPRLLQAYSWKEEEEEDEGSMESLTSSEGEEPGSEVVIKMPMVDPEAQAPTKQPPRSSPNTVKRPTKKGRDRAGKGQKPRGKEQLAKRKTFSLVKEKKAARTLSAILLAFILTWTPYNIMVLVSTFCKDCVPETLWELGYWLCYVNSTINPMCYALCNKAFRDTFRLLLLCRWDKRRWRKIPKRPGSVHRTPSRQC
# [20] = Inhibition of sigma receptor at 10 uM; outline: as §3
# [21] = target: T5, Muscarinic acetylcholine receptor M5 (Homo sapiens) (UniProt P08912); test: Inhibition of human muscarinic M5 receptor at 10 uM; outline: as §3
# T5 sequence (whole entry): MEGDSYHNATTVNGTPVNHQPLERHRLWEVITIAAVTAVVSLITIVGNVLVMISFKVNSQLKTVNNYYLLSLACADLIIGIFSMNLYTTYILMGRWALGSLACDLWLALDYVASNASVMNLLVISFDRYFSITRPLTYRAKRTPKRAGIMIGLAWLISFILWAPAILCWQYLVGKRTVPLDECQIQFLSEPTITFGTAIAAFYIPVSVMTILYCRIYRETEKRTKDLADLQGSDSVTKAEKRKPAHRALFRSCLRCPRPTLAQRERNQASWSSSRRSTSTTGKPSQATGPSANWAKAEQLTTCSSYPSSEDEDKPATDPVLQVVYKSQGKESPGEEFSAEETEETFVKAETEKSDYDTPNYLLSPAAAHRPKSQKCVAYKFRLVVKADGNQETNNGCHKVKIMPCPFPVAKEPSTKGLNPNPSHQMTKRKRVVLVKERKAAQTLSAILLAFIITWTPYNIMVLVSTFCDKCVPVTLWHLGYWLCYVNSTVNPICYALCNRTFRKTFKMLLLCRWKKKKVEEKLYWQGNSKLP
# [22] = target: Muscarinic acetylcholine receptor M3 (Homo sapiens) (UniProt P20309); test: Inhibition of human muscarinic M3 receptor at 10 uM; outline: as §3
# Chain of Muscarinic acetylcholine receptor M3 (Homo sapiens) (P20309 whole entry, looked up): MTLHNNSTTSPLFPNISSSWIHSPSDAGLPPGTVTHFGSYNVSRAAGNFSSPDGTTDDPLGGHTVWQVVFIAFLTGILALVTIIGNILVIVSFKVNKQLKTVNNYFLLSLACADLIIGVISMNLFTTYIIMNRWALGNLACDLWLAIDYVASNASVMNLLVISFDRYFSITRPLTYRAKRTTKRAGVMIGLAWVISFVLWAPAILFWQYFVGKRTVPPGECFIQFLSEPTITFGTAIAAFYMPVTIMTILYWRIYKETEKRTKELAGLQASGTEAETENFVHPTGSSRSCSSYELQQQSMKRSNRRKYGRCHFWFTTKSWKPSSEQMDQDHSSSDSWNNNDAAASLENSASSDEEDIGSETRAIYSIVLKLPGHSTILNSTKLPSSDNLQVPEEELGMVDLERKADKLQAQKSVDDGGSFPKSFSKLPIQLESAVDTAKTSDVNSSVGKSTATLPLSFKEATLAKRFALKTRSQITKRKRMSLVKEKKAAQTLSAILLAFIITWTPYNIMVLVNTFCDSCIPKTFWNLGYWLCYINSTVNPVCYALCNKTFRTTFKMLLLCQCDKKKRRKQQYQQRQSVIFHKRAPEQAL
# Chain of Cytochrome P450 2C9 (P11712 whole entry): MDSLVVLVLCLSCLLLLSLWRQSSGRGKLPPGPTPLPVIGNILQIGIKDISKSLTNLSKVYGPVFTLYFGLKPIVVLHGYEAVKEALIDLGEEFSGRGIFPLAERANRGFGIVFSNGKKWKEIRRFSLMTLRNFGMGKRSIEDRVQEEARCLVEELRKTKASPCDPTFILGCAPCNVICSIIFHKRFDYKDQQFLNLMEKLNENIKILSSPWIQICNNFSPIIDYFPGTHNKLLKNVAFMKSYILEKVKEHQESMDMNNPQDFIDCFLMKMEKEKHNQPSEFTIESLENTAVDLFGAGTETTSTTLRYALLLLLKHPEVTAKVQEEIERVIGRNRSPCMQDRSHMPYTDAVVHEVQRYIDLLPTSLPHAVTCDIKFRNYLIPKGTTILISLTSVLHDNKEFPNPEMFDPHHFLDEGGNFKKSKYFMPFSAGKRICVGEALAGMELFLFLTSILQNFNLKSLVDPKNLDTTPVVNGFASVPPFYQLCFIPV
structure (smiles),measurement,setting,value
"CNC1CCCC(c2c[nH]c3ccc(NC(=N)c4cccs4)cc23)C1.Cl (single isomer, unassigned; (+))",IC50,[1],Not Active
same,Activity,[2],96%
same,Stability,[3],Stable
same,IC50,[4],1000 nM
same,Activity,[5],90%
same,Activity,[6],Non-toxic
same,IC50,[7],5.14 µM
same,Activity,[8],Non-toxic
same,IC50,[9],Not Active
same,Stability,[10],Stable
same,IC50,[11],6.76 µM
same,IC50,[12],> 100 µM
same,IC50,[13],100 µM
same,Stability,[14],Stable
same,Stability,[15],Stable
"CNC1CCCC(c2c[nH]c3ccc(NC(=N)c4cccs4)cc23)C1 (single isomer, unassigned; (+))",inhibition,[16],53%
same,inhibition,[17],87%
same,inhibition,[18],93%
same,inhibition,[19],80%
same,inhibition,[20],61%
same,inhibition,[21],87%
same,inhibition,[22],88%

# — ChEMBL document CHEMBL2034871, “First-in-class, dual-action, 3,5-disubstituted indole derivatives having human nitric oxide synthase (nNOS) and norepinephrine reuptake inhibitory (NERI) activity for the treatment of neuropathic pain” (J Med Chem, 2012)
